≈ marks a conversion by molar mass, not a printed value. Calls of active or inactive are those of the source. The rule behind the calls is not given here.
Key:
Plasmodium cynomolgi [1] = experiment: Antimalarial activity against Plasmodium cynomolgi infected in rhesus monkey assessed as delay in patency time at 1.78 mg/kg, po administered one day before infection, on day of infection followed by 1 day post infection; format: functional
Procedure, shortened: (§1)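 Rhesus monkeys challenged with P. cynomolgi sporozoites. Oral dosing on days −1, 0 and 1 in HECT or MC vehicle, with dose in (mg/kg)/day. Read-out is the first day of patency and the delay in patency relative to vehicle-treated controls.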

Plasmodium falciparum [2] = experiment: Antimalarial activity against blood stage Plasmodium falciparum TM91C235 assessed as [3H]-hypoxanthine uptake after 24 hrs by scintillation counting; format: functional, organism-based
[3] = Metabolic stability in mouse assessed as half life at 320 mg/kg, po by LC-MS/MS analysis; format: ADME, organism-based; design: dose 320 mg/kg, route oral; settings: in vivo
[4] = Metabolic stability in human assessed as half life at 320 mg/kg, po by LC-MS/MS analysis; format: ADME, organism-based; design: dose 320 mg/kg, route oral
Plasmodium falciparum [5] = experiment: Antimalarial activity against blood stage Plasmodium falciparum D6 assessed as [3H]-hypoxanthine uptake after 24 hrs by scintillation counting; format: functional, organism-based
Plasmodium falciparum [6] = experiment: Antimalarial activity against blood stage Plasmodium falciparum W2 assessed as [3H]-hypoxanthine uptake after 24 hrs by scintillation counting; format: functional, organism-based
Plasmodium berghei [7] = experiment: Antimalarial activity against Plasmodium berghei […] mouse model assessed as delay in patency time at 160 mg/kg, po administered one day before infection, on day of infection and one day post infection; format: functional
Procedure, shortened: (§2)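 Sporozoite-challenged exoerythrocytic mouse model using P. berghei. Compound ground and suspended in hydroxyethylcellulose with Tween 80 for oral dosing, given once daily for 3 consecutive days: day before, 4 h before, and day after sporozoite inoculation. Dose in (mg/kg)/day. Mice are scored for protection (causal prophylaxis) and for delay in patency.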

Plasmodium berghei [8] = experiment: Antimalarial activity against Plasmodium berghei […] mouse model assessed as causal prophylactic activity at 320 mg/kg, po administered one day before infection, on day of infection and one day post infection; format: functional, organism-based; design: dose 320 mg/kg
Procedure, shortened: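 Sporozoite-inoculated P. berghei exoerythrocytic (EE) mouse model. Compound ground and suspended in hydroxyethylcellulose plus Tween 80 for oral dosing, given once daily for 3 consecutive days: day before, 4 h before, and day after sporozoite inoculation (days −1, 0, 1). Dose in (mg/kg)/day. Read-out is mice protected per group (causal prophylaxis) or delay in patency.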

Plasmodium cynomolgi [9] = experiment: Antimalarial activity against Plasmodium cynomolgi infected in rhesus monkey assessed as delay in patency time at 50 mg/kg, po administered one day before infection, on day of infection followed by 1 day post infection; format: functional; procedure, shortened: as §1
[10] = Metabolic stability in mouse assessed as half life at 160 mg/kg, po by LC-MS/MS analysis; format: ADME, organism-based; design: dose 160 mg/kg, route oral
[11] = Metabolic stability in human assessed as half life at 160 mg/kg, po by LC-MS/MS analysis; format: ADME, organism-based; design: dose 160 mg/kg, route oral
Plasmodium berghei [12] = experiment: Antimalarial activity against Plasmodium berghei […] mouse model assessed as causal prophylactic activity at 160 mg/kg, po administered one day before infection, on day of infection and one day post infection; format: functional, organism-based; design: dose 160 mg/kg; procedure, shortened: as §2
Plasmodium berghei [13] = experiment: Antimalarial activity against Plasmodium berghei […] mouse model assessed as delay in patency time at 320 mg/kg, po administered one day before infection, on day of infection and one day post infection; format: functional; procedure, shortened: as §2
Plasmodium berghei [14] = experiment: Antimalarial activity against Plasmodium berghei […] mouse model assessed as causal prophylactic activity at 40 mg/kg, po administered one day before infection, on day of infection and one day post infection; format: functional, organism-based; design: dose 40 mg/kg; procedure, shortened: as §2
Plasmodium berghei [15] = experiment: Antimalarial activity against Plasmodium berghei […] mouse model assessed as delay in patency time at 40 mg/kg, po administered one day before infection, on day of infection and one day post infection; format: functional; procedure, shortened: as §2

SMILES | Time (Plasmodium cynomolgi [1]) | IC50 (Plasmodium falciparum [2]) | half-life [3] | half-life [4] | IC50 (Plasmodium falciparum [5]) | IC50 (Plasmodium falciparum [6]) | Time (Plasmodium berghei [7]) | Activity (Plasmodium berghei [8]) | Time (Plasmodium cynomolgi [9]) | half-life [10] | half-life [11] | Activity (Plasmodium berghei [12]) | Time (Plasmodium berghei [13]) | Activity (Plasmodium berghei [14]) | Time (Plasmodium berghei [15])
COc1cc(NC(C)CCCN)c2ncccc2c1 (stereo not given) [PRIMAQUINE] | 5 days |  |  |  |  |  |  |  |  |  |  |  |  |  | 
CC(C)N/C(=N/C(=O)OC(C)(C)C)NC1=NC(=O)CN1c1cccc(Cl)c1Cl |  | 0.9 µg/mL (≈ 2.1 µM) | > 60 min | > 60 min | 0.56 µg/mL (≈ 1.31 µM) | 0.63 µg/mL (≈ 1.47 µM) |  |  |  |  |  |  |  |  | 
CC(C)/N=C(\NC1=NC(=O)CN1C(C)C)Nc1ccc(Cl)c(Cl)c1 |  | > 5 µg/mL | 17 min | 53 min | 1.65 µg/mL (≈ 4.46 µM) | 0.37 µg/mL (≈ 0.999 µM) | 1 days | Active | 4 days |  |  |  |  |  | 
CC(C)N1CC(=O)N=C1N/C(=N\C(C)(C)C)Nc1ccc(Cl)c(Cl)c1 |  | 5.2 µg/mL (≈ 13.5 µM) |  |  | 3 µg/mL (≈ 7.81 µM) | 1.49 µg/mL (≈ 3.88 µM) |  |  |  | 1.72 min | 39.7 min | inactive |  |  | 
CCOC(=O)/N=C(\NC1=NC(=O)CN1C(C)C)Nc1ccc(Cl)c(Cl)c1 |  |  | > 60 min | 34.3 min | 2.86 µg/mL (≈ 7.15 µM) | 2.8 µg/mL (≈ 7 µM) | 2 days |  |  |  |  | inactive | 2 days |  | 
CC(C)N1CC(=O)N=C1N/C(=N\C(=O)C(C)(C)C)Nc1ccc(Cl)c(Cl)c1 |  | > 1.28 µg/mL |  |  | 3.19 µg/mL (≈ 7.74 µM) | 4.9 µg/mL (≈ 11.9 µM) | 3 days |  | 0 days | > 60 min | > 60 min |  |  | inactive | 
CC(C)(C)N1CC(=O)N=C1NC(=N)Nc1ccc(Cl)c(Cl)c1 |  | > 5 µg/mL |  |  | 2.75 µg/mL (≈ 8.04 µM) | 1.01 µg/mL (≈ 2.95 µM) | 2 days | Active |  | > 60 min | > 60 min |  |  |  | 
CCC(CC)C(=O)/N=C(\NC1=NC(=O)CN1C(C)C)Nc1ccc(Cl)c(Cl)c1 |  | 0.16 µg/mL (≈ 0.375 µM) | 5 min | 14 min | 0.06 µg/mL (≈ 0.141 µM) | 0.09 µg/mL (≈ 0.211 µM) | 2 days |  |  |  |  | inactive | 3 days |  | 
CC(C)N1CC(=O)N=C1N/C(=N\C(=O)OC(C)(C)C)Nc1ccc(Cl)c(Cl)c1 |  | > 5 µg/mL |  |  | 1.6 µg/mL (≈ 3.74 µM) | 0.74 µg/mL (≈ 1.73 µM) |  |  | 2 days | 15.8 min | 12.8 min | Active |  |  | 
CCOC(=O)/N=C(/NC1=NC(=O)CN1c1ccc(Cl)c(Cl)c1)NC(C)C |  |  | > 60 min | > 60 min | 0.15 µg/mL (≈ 0.375 µM) | 0.25 µg/mL (≈ 0.625 µM) |  | inactive |  |  |  |  |  |  | 
CC(C)/N=C(\NC1=NC(=O)CN1C)Nc1ccc(Cl)c(Cl)c1 |  | > 5 µg/mL | 49.8 min | > 60 min | > 5 µg/mL | > 5 µg/mL | 2 days |  |  |  |  |  |  |  | 
CC/N=C(\NC1=NC(=O)CN1C(C)C)Nc1ccc(Cl)c(Cl)c1 |  | 3.01 µg/mL (≈ 8.45 µM) |  |  | 3.38 µg/mL (≈ 9.49 µM) | 2.27 µg/mL (≈ 6.37 µM) |  |  |  |  |  |  |  |  | 
CN1CC(=O)N=C1N/C(=N\C(=O)OC(C)(C)C)Nc1ccc(Cl)c(Cl)c1 |  | 2.54 µg/mL (≈ 6.35 µM) |  |  | 1.26 µg/mL (≈ 3.15 µM) | 1.72 µg/mL (≈ 4.3 µM) | 1 days |  |  | < 10 min | < 10 min |  |  |  | 2 days
CC(C)N/C(=N\C(=O)C(C)(C)C)NC1=NC(=O)CN1c1ccc(Cl)c(Cl)c1 |  |  | 13.5 min | 40.5 min | 4.65 µg/mL (≈ 11.3 µM) | 4.87 µg/mL (≈ 11.8 µM) | 2 days |  |  |  |  |  | 2 days |  | 
CC(C)(C)N/C(=N/C1=NC(=O)CN1c1ccc(Cl)c(Cl)c1)Nc1ccc(Cl)c(Cl)c1 |  |  |  | > 60 min | 2.45 µg/mL (≈ 5.03 µM) | 2.58 µg/mL (≈ 5.3 µM) |  |  |  | > 60 min |  | inactive |  |  | 
CC(C)N1CC(=O)N=C1N/C(=N\C12CC3CC(CC(C3)C1)C2)Nc1ccc(Cl)c(Cl)c1 |  | 2.6 µg/mL (≈ 5.62 µM) |  |  | 1.55 µg/mL (≈ 3.35 µM) | 2.51 µg/mL (≈ 5.43 µM) |  |  |  | 22.3 min | 20.9 min | inactive |  |  | 
CC(C)N1CC(=O)N=C1N/C(=N/c1ccc(Cl)c(Cl)c1)N1CCCCC1 |  |  |  |  | > 5 µg/mL | 1.98 µg/mL (≈ 5 µM) |  |  |  | 18 min | 28 min | inactive |  |  | 
CC(C)N1CC(=O)N=C1N/C(=N/c1ccc(Cl)c(Cl)c1)N1CCCC1 |  | > 5 µg/mL |  |  | > 5 µg/mL | 2.2 µg/mL (≈ 5.75 µM) | 2 days |  |  | > 60 min | > 60 min |  |  |  | 
CN1CC(=O)N=C1NC(=N)Nc1ccc(Cl)c(Cl)c1 |  | 3.31 µg/mL (≈ 11 µM) |  |  | 3.42 µg/mL (≈ 11.4 µM) | 2.57 µg/mL (≈ 8.56 µM) |  |  |  | > 60 min | > 60 min | inactive |  |  | 
CC/N=C(\NC1=NC(=O)CN1c1ccc(Cl)c(Cl)c1)Nc1ccc(Cl)c(Cl)c1 |  | > 5 µg/mL |  | > 60 min | 2.6 µg/mL (≈ 5.66 µM) | > 5 µg/mL |  |  |  | > 60 min |  | inactive |  |  | 
CC(C)/N=C(\NC1=NC(=O)CN1c1ccc(Cl)c(Cl)c1)Nc1ccc(Cl)c(Cl)c1 |  | 2.83 µg/mL (≈ 5.98 µM) |  |  | 1.66 µg/mL (≈ 3.51 µM) | 2.86 µg/mL (≈ 6.04 µM) |  | inactive |  | 27.2 min | 39.2 min | inactive | 1 days |  | 
CC(C)n1cc(OC(=O)C(C)(C)C)nc1N/C(=N\C(=O)C(C)(C)C)Nc1ccc(Cl)c(Cl)c1 |  | > 12 µg/mL |  |  | > 12 µg/mL | > 12 µg/mL |  |  |  | > 60 min | > 60 min | inactive |  |  | 
CC(C)NC(=N)NC1=NC(=O)CN1c1cccc(Cl)c1Cl |  | 2.19 µg/mL (≈ 6.67 µM) | 13.5 min | 53.7 min | 1.1 µg/mL (≈ 3.35 µM) | 0.7 µg/mL (≈ 2.13 µM) |  |  |  |  |  |  |  |  | 
CCC(CC)C(=O)/N=C(\NC1=NC(=O)CN1c1cccc(Cl)c1Cl)NC(C)C |  |  | > 60 min | 59.2 min | 0.78 µg/mL (≈ 1.83 µM) | 1.55 µg/mL (≈ 3.64 µM) |  |  |  |  |  |  | 2 days |  | 
CC(C)(C)OC(=O)/N=C(\NC1=NC(=O)CN1C(C)(C)C)Nc1ccc(Cl)c(Cl)c1 |  | > 5 µg/mL |  |  | 2.9 µg/mL (≈ 6.56 µM) | > 5 µg/mL |  |  |  | < 10 min | < 10 min | Active |  |  | 
CC(C)N1CC(=O)N=C1NC(=N)Nc1ccc(Cl)c(Cl)c1 |  | 3.31 µg/mL (≈ 10.1 µM) |  |  | 3.42 µg/mL (≈ 10.4 µM) | 2.57 µg/mL (≈ 7.83 µM) |  |  |  | 40 min | > 60 min | inactive |  |  | 6 days
